Data set [1] can be described thus: Retention time of the compound using 2 to 90% MeOH in H2O with 0.1% FA over 15 mins by RP-LC method. It is filed as physicochemical. The following applies: 0.25 h. In a few lines:
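Reversed-phase LC with UV detection at 214 nm; gradient of 2–90% MeOH in H2O containing 0.1% formic acid over 15 min; retention time in minutes.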

The target of data set [2] is Insulin receptor (Homo sapiens) (UniProt P06213). The experiment in a line: Inhibition of human active insulin receptor tyrosine kinase domain (amino acids 1005 to 1310) assessed as residual autophosphorylation level at 400 uM using 1000 uM ATP and insulin by BCIP/NBT staining based colorimetry and immunoblotting. A digest of the protocol: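 Recombinant IRTK domain (residues 1005–1310), 200 ng/mL, incubated with 1000 µM ATP and peptide ligand in reaction buffer for 20 min at 37 °C, then quenched. Samples were resolved by denaturing 10% Bis-Tris PAGE and transferred to PVDF, which was blocked overnight in 2% BSA/TBST. Blots were probed with anti-phospho-IR/IGF1R (Tyr1158/1162/1163) and an AP-conjugated goat anti-rabbit IgG, and developed colorimetrically with BCIP/NBT.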
Sequence of Insulin receptor (Homo sapiens) (P06213 28-758 limits assumed): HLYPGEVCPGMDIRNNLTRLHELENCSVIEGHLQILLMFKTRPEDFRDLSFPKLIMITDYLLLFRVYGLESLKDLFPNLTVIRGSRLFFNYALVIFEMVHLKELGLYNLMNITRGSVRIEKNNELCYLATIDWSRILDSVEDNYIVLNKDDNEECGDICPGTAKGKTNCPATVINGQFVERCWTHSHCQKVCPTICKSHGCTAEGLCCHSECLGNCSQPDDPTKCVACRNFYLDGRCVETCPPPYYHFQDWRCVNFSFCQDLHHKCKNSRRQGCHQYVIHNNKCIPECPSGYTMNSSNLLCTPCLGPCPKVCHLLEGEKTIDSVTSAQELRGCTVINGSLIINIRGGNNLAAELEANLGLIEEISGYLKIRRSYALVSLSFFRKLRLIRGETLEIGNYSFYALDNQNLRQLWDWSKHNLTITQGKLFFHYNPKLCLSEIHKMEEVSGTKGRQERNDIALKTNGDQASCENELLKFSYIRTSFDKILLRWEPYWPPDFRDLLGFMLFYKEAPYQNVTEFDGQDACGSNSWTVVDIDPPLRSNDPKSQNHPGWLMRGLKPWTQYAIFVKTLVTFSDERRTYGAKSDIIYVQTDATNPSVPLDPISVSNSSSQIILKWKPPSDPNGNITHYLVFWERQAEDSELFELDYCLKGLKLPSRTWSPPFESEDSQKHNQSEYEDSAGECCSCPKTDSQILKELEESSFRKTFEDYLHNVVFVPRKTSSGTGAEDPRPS
Sequence of Insulin receptor (Homo sapiens) (P06213 763-1382 limits assumed): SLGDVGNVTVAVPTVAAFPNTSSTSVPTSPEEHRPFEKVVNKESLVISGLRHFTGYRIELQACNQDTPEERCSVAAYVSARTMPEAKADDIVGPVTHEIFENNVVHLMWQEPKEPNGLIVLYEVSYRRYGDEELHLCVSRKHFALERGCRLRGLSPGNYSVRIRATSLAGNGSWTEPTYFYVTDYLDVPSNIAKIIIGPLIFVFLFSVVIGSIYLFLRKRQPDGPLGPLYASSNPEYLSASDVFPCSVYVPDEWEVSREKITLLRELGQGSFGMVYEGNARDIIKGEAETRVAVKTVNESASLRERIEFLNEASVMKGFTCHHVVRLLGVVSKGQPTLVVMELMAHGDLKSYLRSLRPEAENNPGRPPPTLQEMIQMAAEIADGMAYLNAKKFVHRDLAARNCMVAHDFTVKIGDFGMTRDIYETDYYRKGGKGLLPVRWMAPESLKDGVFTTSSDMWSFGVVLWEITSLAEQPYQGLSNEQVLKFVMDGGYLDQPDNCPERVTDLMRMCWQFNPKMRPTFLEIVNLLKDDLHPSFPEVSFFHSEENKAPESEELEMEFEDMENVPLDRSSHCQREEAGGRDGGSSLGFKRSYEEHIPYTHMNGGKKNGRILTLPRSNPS
Background: A western blot detects proteins with antibodies after separation by electrophoresis.

The nature of data set [3]: Retention time of the compound using 2 to 90% MeCN in H2O with 0.1% FA over 15 mins by RP-LC method. It is filed as physicochemical. The following applies: 0.25 h.
The target in data set [4] is Insulin receptor (Homo sapiens) (UniProt P06213). The experiment in a line: Inhibition of IRTK (unknown origin) assessed as reduction in enzyme phosphorylation at 4 mM.
For data set [5] the target is unchanged. The experiment in a line: Stimulation of human active insulin receptor tyrosine kinase domain (amino acids 1005 to 1310) assessed as increase in autophosphorylation at 400 uM using 1000 uM ATP and insulin by BCIP/NBT staining based colorimetry and immunoblotting.
Data set [6] shares this target. Kind of data set: Inhibition of human active insulin receptor tyrosine kinase domain (amino acids 1005 to 1310) assessed as reduction in autophosphorylation at 400 uM using 1000 uM ATP and insulin by BCIP/NBT staining based colorimetry and immunoblotting.
Data set [7] deals with Insulin receptor (Rattus norvegicus) (UniProt P15127). Kind of data set: Inhibition of rat liver IRTK assessed as reduction in enzyme phosphorylation at 4 mM.
Sequence of Insulin receptor (Rattus norvegicus) (P15127 27-759 limits assumed): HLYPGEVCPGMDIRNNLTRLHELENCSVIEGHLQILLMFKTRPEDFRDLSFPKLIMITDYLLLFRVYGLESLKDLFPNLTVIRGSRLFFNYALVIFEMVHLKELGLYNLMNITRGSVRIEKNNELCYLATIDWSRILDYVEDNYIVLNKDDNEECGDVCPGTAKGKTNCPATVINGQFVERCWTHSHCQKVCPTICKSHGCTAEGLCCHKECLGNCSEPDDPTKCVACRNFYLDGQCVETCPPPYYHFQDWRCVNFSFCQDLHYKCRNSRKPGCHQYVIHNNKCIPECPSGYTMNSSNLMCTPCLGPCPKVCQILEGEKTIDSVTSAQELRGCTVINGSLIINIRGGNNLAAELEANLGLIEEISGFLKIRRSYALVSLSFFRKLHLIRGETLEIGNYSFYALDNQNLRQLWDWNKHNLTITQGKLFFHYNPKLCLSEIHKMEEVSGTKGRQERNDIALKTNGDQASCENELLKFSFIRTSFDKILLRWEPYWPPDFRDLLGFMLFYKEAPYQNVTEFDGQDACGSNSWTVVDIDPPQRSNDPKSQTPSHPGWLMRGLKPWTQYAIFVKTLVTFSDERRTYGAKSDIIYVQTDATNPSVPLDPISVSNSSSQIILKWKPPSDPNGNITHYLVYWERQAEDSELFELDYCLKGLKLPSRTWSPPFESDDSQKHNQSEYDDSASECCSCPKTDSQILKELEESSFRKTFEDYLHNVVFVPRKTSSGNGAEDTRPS
Sequence of Insulin receptor (Rattus norvegicus) (P15127 764-1383 limits assumed): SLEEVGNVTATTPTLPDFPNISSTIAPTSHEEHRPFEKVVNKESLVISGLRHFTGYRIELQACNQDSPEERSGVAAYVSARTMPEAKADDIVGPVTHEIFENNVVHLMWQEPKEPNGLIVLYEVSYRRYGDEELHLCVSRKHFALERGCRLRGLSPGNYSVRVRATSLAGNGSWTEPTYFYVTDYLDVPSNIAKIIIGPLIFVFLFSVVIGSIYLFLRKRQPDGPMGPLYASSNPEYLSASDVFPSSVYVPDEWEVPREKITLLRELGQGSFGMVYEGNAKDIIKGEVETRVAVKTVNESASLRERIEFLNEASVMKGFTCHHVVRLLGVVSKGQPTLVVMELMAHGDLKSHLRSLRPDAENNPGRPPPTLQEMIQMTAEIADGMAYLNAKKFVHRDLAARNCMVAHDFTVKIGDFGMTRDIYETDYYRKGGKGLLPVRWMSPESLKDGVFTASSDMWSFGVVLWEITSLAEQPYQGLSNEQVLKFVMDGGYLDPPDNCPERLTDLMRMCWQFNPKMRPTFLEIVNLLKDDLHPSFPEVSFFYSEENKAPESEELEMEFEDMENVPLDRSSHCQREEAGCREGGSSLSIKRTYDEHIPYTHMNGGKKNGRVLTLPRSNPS

Starred links: 1 amine or outer side, 2 acyl side, 3 side chain; linkers in the order of their positions; H or OH if unused. Non-standard residues stand in square brackets, D forms with d. Residues, ends and D or L forms follow the SMILES beside them. azaTyr = O=C(N(Cc1ccc(O)cc1)N[*:1])[*:2]; X1 = O=C(N(Cc1ccc(O)c(O)c1)N[*:1])[*:2]; azaPhe = O=C(N(Cc1ccccc1)N[*:1])[*:2]; X3 = CC[C@H](C)N(N[*:1])C(=O)[*:2]; X2 = O=C(O)CCN(N[*:1])C(=O)[*:2]; AzaAla = CN(N[*:1])C(=O)[*:2]; azaGly = NNC(=O)O

For `CC[C@H](C)[C@H](NC(=O)[C@H](CC(=O)O)NC(C)=O)C(=O)NN(Cc1ccccc1)C(=O)N[C@@H](CCC(=O)O)C(=O)N[C@H](C(N)=O)[C@@H](C)O` (Ac-DI[azaPhe]ET-NH2), the Retention_time was 11.76 min in data set [1] and 7.76 min in data set [3]. In addition, the Activity in data set [2] worked out at 67%.

Regarding Ac-DIFET-NH2, the Activity in data set [2] is 84%. For the same molecule, in data set [4], the inhibition (usually the percentage by which the read-out fell short of the control) worked out at 20%.

Take `CC(=O)N[C@@H](CC(=O)O)C(=O)NN(C)C(=O)N[C@@H](Cc1ccc(O)cc1)C(=O)N[C@@H](CCC(=O)O)C(=O)N[C@H](C(N)=O)[C@@H](C)O` (Ac-D[AzaAla]YET-NH2): the Retention_time is 7.42 min in data set [1] and 5.26 min in data set [3]. Besides, in data set [2], the Activity was determined as 74%.

Consider `CC[C@H](C)[C@H](NC(=O)[C@H](CC(=O)O)NC(C)=O)C(=O)NN(Cc1ccc(O)c(O)c1)C(=O)N[C@@H](CCC(=O)O)C(=O)N[C@H](C(N)=O)[C@@H](C)O` (Ac-DI[X1]ET-NH2), for which the Retention_time in data set [1] was 8.9 min; in data set [3] it was 6.33 min. For the same molecule, the Activity in data set [2] worked out at 128%; in data set [5], 30%.

As to `CC[C@H](C)[C@H](NC(=O)[C@H](CC(=O)O)NC(C)=O)C(=O)N[C@@H](Cc1ccc(O)cc1)C(=O)NN(CCC(=O)O)C(=O)N[C@H](C(N)=O)[C@@H](C)O` (Ac-DIY[X2]T-NH2), the Retention_time worked out at 9.61 min in data set [1] and 6.41 min in data set [3]. Further, the Activity stood at 110% in data set [2] and 10% in data set [5].

As for `CC(=O)N[C@@H](CC(=O)O)C(=O)NNC(=O)N[C@@H](Cc1ccc(O)cc1)C(=O)N[C@@H](CCC(=O)O)C(=O)N[C@H](C(N)=O)[C@@H](C)O` (Ac-D[azaGly]YET-NH2), the figures for the Retention_time in data set [1] and in data set [3] were 6.99 min and 5.04 min, respectively. Besides, the Activity in data set [2] is 61%.

Ac-DIYET-NH2: the inhibition in data set [6] was below 10%; in data set [7], 80%. Further, the Activity in data set [2] turned out to be 82%.

In the case of `CC(C)(C)c1cc(C=C(C#N)C#N)cc(Br)c1O`, the inhibition in data set [6] stood at 80%.

Take `CC[C@H](C)N(NC(=O)[C@H](CC(=O)O)NC(C)=O)C(=O)N[C@@H](Cc1ccc(O)cc1)C(=O)N[C@@H](CCC(=O)O)C(=O)N[C@H](C(N)=O)[C@@H](C)O` (Ac-D[X3]YET-NH2): the results for the Retention_time in data set [1] and in data set [3] were 6.97 min and 5.13 min, respectively. The Activity in data set [2] was determined as 73%.

As to `CC[C@H](C)[C@H](NC(=O)[C@H](CC(=O)O)NC(C)=O)C(=O)NN(Cc1ccc(O)cc1)C(=O)N[C@@H](CCC(=O)O)C(=O)N[C@H](C(N)=O)[C@@H](C)O` (Ac-DI[azaTyr]ET-NH2), the inhibition in data set [6] is 50%. For the same molecule, the Retention_time in data set [1] stood at 9.95 min; in data set [3] it was 6.68 min. The Activity in data set [2] came to 40%.

For the origin of these results see ChEMBL document CHEMBL3352286, “Submonomer synthesis of azapeptide ligands of the Insulin Receptor Tyrosine Kinase domain” (Bioorg Med Chem Lett, 2014).
